Source: ChEMBL document CHEMBL1123977, “Synthesis, receptor binding, and tissue distribution of (17 alpha,20E)- and (17 alpha,20Z)-21-[125I]iodo-19-norpregna-1,3,5(10), 20-tetraene-3,17-diol ” (1988)

Legend:
Rattus norvegicus [1] = experiment: Mean uptake in ovaries 2 hr after intravenous injection of 3 microCi (111 kBq); assay type: functional, Female gonad
Summary of the method: (§1)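 Immature female Fischer rats (24 days old, 55-60 g) had free access to food and water. They were warmed under an infrared lamp, then given 200 μL HPLC-purified 125I-labeled steroid (3 μCi, 111 kBq) in saline with 9% ethanol and 1% Tween 80 via the lateral tail vein. Where stated, 60 μg unlabeled estradiol was co-injected. Rats were killed at 1, 2 or 5 h. Tissues were KCl-washed, blotted, weighed and gamma-counted against a reference of the injectate. Results are PDK (% dose × kg/g), mean and SD of three rats.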

Rattus norvegicus [2] = experiment: Mean uptake in thyroid 2 hr after intravenous injection of 3 microCi (111 kBq); assay type: functional, Thyroid gland; summary of the method: as §1
Rattus norvegicus [3] = experiment: Mean uptake in liver 5 hr after intravenous injection of 3 microCi (111 kBq); assay type: functional; summary of the method: as §1
Rattus norvegicus [4] = experiment: Mean uptake in adrenals 2 hr after intravenous injection of 3 microCi (111 kBq) in presence of 60 ug coinjected estradiol; assay type: functional, Adrenal gland; summary of the method: as §1
Rattus norvegicus [5] = experiment: Mean uptake in kidneys 2 hr after intravenous injection of 3 microCi (111 kBq) in presence of 60 ug coinjected estradiol; assay type: functional, Kidney; summary of the method: as §1
Rattus norvegicus [6] = experiment: Mean uptake in kidneys 1 hr after intravenous injection of 3 microCi (111 kBq) of the compound; assay type: functional; summary of the method: as §1
Rattus norvegicus [7] = experiment: Mean uptake in uterus 1 hr after intravenous injection of 3 microCi (111 kBq) of the compound; assay type: functional; summary of the method: as §1
Rattus norvegicus [8] = experiment: Mean uptake in kidneys 5 hr after intravenous injection of 3 microCi (111 kBq); assay type: functional; summary of the method: as §1
Rattus norvegicus [9] = experiment: Mean uptake in blood 1 hr after intravenous injection of 3 microCi (111 kBq) of the compound; assay type: functional; summary of the method: as §1
Rattus norvegicus [10] = experiment: Mean uptake in liver 2 hr after intravenous injection of 3 microCi (111 kBq) in presence of 60 ug coinjected estradiol; assay type: functional; summary of the method: as §1
Rattus norvegicus [11] = species: Rattus norvegicus; experiment: Effect of Co-injection with estradiol on the uterus to blood ratio (Co-injected with 60 microg of estradiol (E2)); assay type: functional
Summary of the method: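 Immature female Fischer rats (24 days, 55-60 g) received 3 μCi (111 kBq) 125I-labelled steroid iv via the lateral tail vein, in 200 μL 9% ethanol-saline with 1% Tween 80, co-injected with 60 μg unlabelled estradiol. Killed at 2 h. Uterus and blood were KCl-washed and gamma-counted as PDK. Ratio is the mean of three rats; % change is versus tracer-only animals.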

Rattus norvegicus [12] = experiment: Mean uptake in ovaries 2 hr after intravenous injection of 3 uM Ci (111 kBq) in presence of 60 ug coinjected estradiol; assay type: functional, Female gonad; summary of the method: as §1
Rattus norvegicus [13] = experiment: In vivo deiodination in 2 hour after administration of compound in presence of 60 microg of estradiol; assay type: functional
Summary of the method: (§2)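 In immature female Fischer rats given 3 μCi (111 kBq) of 125I-steroid iv, deiodination was estimated from thyroid PDK at 1, 2 or 5 h, or at 2 h with 60 μg co-injected estradiol. Thyroid uptake after [125I]NaI injection at the same time interval was taken as 100%.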

Rattus norvegicus [14] = experiment: Mean uptake in blood 5 hr after intravenous injection of 3 microCi (111 kBq); assay type: functional; summary of the method: as §1
Rattus norvegicus [15] = experiment: Mean uptake in liver 2 hr after intravenous injection of 3 microCi (111 kBq); assay type: functional; summary of the method: as §1
Rattus norvegicus [16] = experiment: Mean uptake in uterus 2 hr after intravenous injection of 3 microCi (111 kBq); assay type: functional
Summary of the method: (§3)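 Immature female Fischer rats (24 days old, 55-60 g), food and water free. 3 μCi (111 kBq) HPLC-purified 125I-labeled steroid given iv via lateral tail vein in 200 μL saline containing 9% ethanol and 1% Tween 80; receptor-saturation group co-injected with 60 μg unlabeled estradiol. Sacrificed at set times; uterus washed with 0.154 M KCl, blotted, weighed, gamma counted against injected reference; expressed as PDK (% dose × kg/g), mean of three rats.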

Rattus norvegicus [17] = experiment: Mean uptake in uterus 5 hr after intravenous injection of 3 microCi (111 kBq); assay type: functional; summary of the method: as §3
Rattus norvegicus [18] = experiment: Mean uptake in thyroid 1 hr after intravenous injection of 3 microCi (111 kBq) of the compound; assay type: functional, Thyroid gland; summary of the method: as §1
Rattus norvegicus [19] = experiment: Mean uptake in ovaries 1 hr after intravenous injection of 3 microCi (111 kBq) of the compound; assay type: functional, Female gonad; summary of the method: as §1
Rattus norvegicus [20] = experiment: Mean uptake in lungs 2 hr after intravenous injection of 3 microCi (111 kBq); assay type: functional; summary of the method: as §1
Rattus norvegicus [21] = experiment: Mean uptake in brain 1 hr after intravenous injection of 3 microCi (111 kBq) of the compound; assay type: functional; summary of the method: as §1
Rattus norvegicus [22] = experiment: Mean uptake in spleen 2 hr after intravenous injection of 3 uM Ci (111 kBq) in presence of 60 ug coinjected estradiol; assay type: functional; summary of the method: as §1
Rattus norvegicus [23] = experiment: In vivo deiodination in 2 hour after administration of compound; assay type: functional; summary of the method: as §2
Rattus norvegicus [24] = experiment: Mean uptake in lungs 2 hr after intravenous injection of 3 microCi (111 kBq) in presence of 60 ug coinjected estradiol; assay type: functional; summary of the method: as §1
Rattus norvegicus [25] = experiment: Mean uptake in adrenals 5 hr after intravenous injection of 3 microCi (111 kBq); assay type: functional, Adrenal gland; summary of the method: as §1
Rattus norvegicus [26] = experiment: In vivo deiodination in 1 hour after administration of compound; assay type: functional; summary of the method: as §2
Rattus norvegicus [27] = experiment: Mean uptake in muscles 5 hr after intravenous injection of 3 microCi (111 kBq); assay type: functional, Muscle tissue; summary of the method: as §1
Rattus norvegicus [28] = experiment: Mean uptake in brain 2 hr after intravenous injection of 3 microCi (111 kBq); assay type: functional; summary of the method: as §1
Rattus norvegicus [29] = experiment: Mean uptake in spleen 2 hr after intravenous injection of 3 uM Ci (111 kBq); assay type: functional; summary of the method: as §1
Rattus norvegicus [30] = experiment: Mean uptake in liver 1 hr after intravenous injection of 3 microCi (111 kBq) of the compound; assay type: functional; summary of the method: as §1
Rattus norvegicus [31] = experiment: Mean uptake in spleen 1 hr after intravenous injection of 3 microCi (111 kBq) of the compound; assay type: functional; summary of the method: as §1
Rattus norvegicus [32] = experiment: Mean uptake in blood 2 hr after intravenous injection of 3 microCi (111 kBq); assay type: functional; summary of the method: as §1
Rattus norvegicus [33] = experiment: Mean uptake in muscle 2 hr after intravenous injection of 3 microCi (111 kBq); assay type: functional, Muscle tissue; summary of the method: as §1
Rattus norvegicus [34] = experiment: Mean uptake in brain 2 hr after intravenous injection of 3 uM Ci (111 kBq) in presence of 60 ug coinjected estradiol; assay type: functional; summary of the method: as §1
Rattus norvegicus [35] = experiment: Mean uptake in ovaries 5 hr after intravenous injection of 3 microCi (111 kBq); assay type: functional, Female gonad; summary of the method: as §1
Rattus norvegicus [36] = experiment: Mean uptake in blood 2 hr after intravenous injection of 3 microCi (111 kBq) in presence of 60 ug coinjected estradiol; assay type: functional; summary of the method: as §1
Rattus norvegicus [37] = experiment: Mean uptake in spleen 5 hr after intravenous injection of 3 microCi (111 kBq); assay type: functional; summary of the method: as §1
Rattus norvegicus [38] = experiment: Mean uptake in adrenals 2 hr after intravenous injection of 3 microCi (111 kBq); assay type: functional, Adrenal gland; summary of the method: as §1
Rattus norvegicus [39] = experiment: In vivo deiodination in 5 hr after administration of compound; assay type: functional; summary of the method: as §2
Rattus norvegicus [40] = experiment: Mean uptake in kidneys 2 hr after intravenous injection of 3 microCi (111 kBq); assay type: functional; summary of the method: as §1
Rattus norvegicus [41] = experiment: Mean uptake in lungs 1 hr after intravenous injection of 3 microCi (111 kBq) of the compound; assay type: functional; summary of the method: as §1
Rattus norvegicus [42] = experiment: Mean uptake in uterus 2 hr after intravenous injection of 3 uM Ci (111 kBq) in presence of 60 ug coinjected estradiol; assay type: functional; summary of the method: as §3
Rattus norvegicus [43] = experiment: Mean uptake in lungs 5 hr after intravenous injection of 3 microCi (111 kBq); assay type: functional; summary of the method: as §1
Rattus norvegicus [44] = experiment: Mean uptake in thyroid 2 hr after intravenous injection of 3 microCi (111 kBq) in presence of 60 ug coinjected estradiol; assay type: functional, Thyroid gland; summary of the method: as §1
Rattus norvegicus [45] = experiment: Mean uptake in adrenals 1 hr after intravenous injection of 3 microCi (111 kBq) of the compound; assay type: functional, Adrenal gland; summary of the method: as §1
Rattus norvegicus [46] = experiment: Mean uptake in muscle 1 hr after intravenous injection of 3 microCi (111 kBq) of the compound; assay type: functional, Muscle tissue; summary of the method: as §1

In the case of `C[C@]12CC[C@@H]3c4ccc(O)cc4CC[C@H]3[C@@H]1CC[C@@]2(O)/C=C\[125I]`, the PDK (Rattus norvegicus [1]) is reported as 85, the PDK (Rattus norvegicus [2]) is reported as 3718 and the PDK (Rattus norvegicus [3]) is reported as 57. It also gave a PDK (Rattus norvegicus [4]) of 77, a PDK (Rattus norvegicus [5]) of 29 and a PDK (Rattus norvegicus [6]) of 58. For the same compound, the PDK (Rattus norvegicus [7]) was 228, the PDK (Rattus norvegicus [8]) was 20 and the PDK (Rattus norvegicus [9]) was 16. The PDK (Rattus norvegicus [10]) was 83, the Change (Rattus norvegicus [11]) was -78% and the “Uterus to blood ratio” value (Rattus norvegicus [11]) was 3. It also gave a PDK (Rattus norvegicus [12]) of 36, a Deiodination (Rattus norvegicus [13]) of 3.7% and a PDK (Rattus norvegicus [14]) of 17. It also gave a PDK (Rattus norvegicus [15]) of 84, a PDK (Rattus norvegicus [16]) of 166 and a PDK (Rattus norvegicus [17]) of 106. For the same compound, the PDK (Rattus norvegicus [18]) was 2547, the PDK (Rattus norvegicus [19]) was 116 and the PDK (Rattus norvegicus [20]) was 25. It also gave a PDK (Rattus norvegicus [21]) of 34, a PDK (Rattus norvegicus [22]) of 10 and a Deiodination (Rattus norvegicus [23]) of 2.8%. It also gave a PDK (Rattus norvegicus [24]) of 26, a PDK (Rattus norvegicus [25]) of 23 and a Deiodination (Rattus norvegicus [26]) of 3.8%. The PDK (Rattus norvegicus [27]) was 5, the PDK (Rattus norvegicus [28]) was 11 and the PDK (Rattus norvegicus [29]) was 11. For the same compound, the PDK (Rattus norvegicus [30]) was 148, the PDK (Rattus norvegicus [31]) was 19 and the PDK (Rattus norvegicus [32]) was 12. For the same compound, the PDK (Rattus norvegicus [33]) was 10, the PDK (Rattus norvegicus [34]) was 14 and the PDK (Rattus norvegicus [35]) was 50. The PDK (Rattus norvegicus [36]) was 14, the PDK (Rattus norvegicus [37]) was 9 and the PDK (Rattus norvegicus [38]) was 67. The Deiodination (Rattus norvegicus [39]) was 17%, the PDK (Rattus norvegicus [40]) was 32 and the PDK (Rattus norvegicus [41]) was 44. For the same compound, the PDK (Rattus norvegicus [42]) was 41, the PDK (Rattus norvegicus [43]) was 18 and the PDK (Rattus norvegicus [44]) was 4975. The PDK (Rattus norvegicus [45]) was 154 and the PDK (Rattus norvegicus [46]) was 24.
